Experimental data: ChEMBL document CHEMBL3120107, “Cytotoxic cardiac glycosides and coumarins from Antiaris toxicaria” (2014)
≈ marks a conversion by molar mass, not a printed value. Calls of active or inactive are those of the source. The rule behind the calls is not given here.

How the values were obtained:
[1] = tested on: SK-MEL-2; assay: Cytotoxicity against human SK-MEL-2 cells assessed as growth inhibition after 72 hrs by SRB assay; type: functional; details: for EC50: Homo sapiens, SK-MEL-2, 72 h, read-out: ED50 (the source's name)
Summary of the method: (§1)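 Sulforhodamine B assay run by NCI-validated procedure. Cells grown at 37 °C under humidified 5% CO2 in RPMI-1640 with 25 mM HEPES, […] (w/v) sodium bicarbonate, 10% (v/v) FBS and 100 μg/mL kanamycin. Compounds came from DMSO stocks, with final DMSO ≤ 1% (v/v). Continuous exposure for 72 h. ED50 (μg/mL, 50% cell-number reduction) interpolated from dose-response data. Triplicate tests. Doxorubicin served as positive control.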

[2] = Cytotoxicity against human […] cells assessed as growth inhibition after 72 hrs by SRB assay; type: functional; details: Homo sapiens, HCT9, 72 h; read-out: ED50 (the source's name); summary of the method: as §1
[3] = tested on: CAKI-1; assay: Cytotoxicity against human CAKI-1 cells assessed as growth inhibition after 72 hrs by SRB assay; type: functional; details: for EC50: Homo sapiens, CAKI-1, 72 h, read-out: ED50 (the source's name); summary of the method: as §1
[4] = tested on: 1A9; assay: Cytotoxicity against human 1A9 cells assessed as growth inhibition after 72 hrs by SRB assay; type: functional; details: for EC50: Homo sapiens, 1A9, 72 h, read-out: ED50 (the source's name); summary of the method: as §1
[5] = tested on: MCF7; assay: Cytotoxicity against human MCF7 cells assessed as growth inhibition after 72 hrs by SRB assay; type: functional; details: Homo sapiens, MCF7, 72 h; read-out: ED50 (the source's name); summary of the method: as §1
[6] = tested on: A549; assay: Cytotoxicity against human A549 cells assessed as growth inhibition after 72 hrs by SRB assay; type: functional; details: Homo sapiens, A549, 72 h; read-out: ED50 (the source's name); summary of the method: as §1
[7] = tested on: KBVIN; assay: (§2) Cytotoxicity against human KBVIN cells assessed as growth inhibition after 72 hrs by SRB assay; type: functional; summary of the method: as §1
[8] = tested on: PC-3; assay: Cytotoxicity against human PC3 cells assessed as growth inhibition after 72 hrs by SRB assay; type: functional; details: for EC50: Homo sapiens, PC-3, 72 h, read-out: ED50 (the source's name); summary of the method: as §1
[9] = Cytotoxicity against human U87MG cells assessed as growth inhibition after 72 hrs by SRB assay; type: functional, U-87MG ATCC; details: Homo sapiens, U-87 MG, 72 h; read-out: ED50 (the source's name); summary of the method: as §1
[10] = as §2; type: functional; details: Homo sapiens, KBVIN, 72 h; read-out: ED50 (the source's name); summary of the method: as §1
[11] = tested on: KB; assay: Cytotoxicity against human KB cells assessed as growth inhibition after 72 hrs by SRB assay; type: functional; details: Homo sapiens, KB, 72 h; read-out: ED50 (the source's name); summary of the method: as §1

SMILES: COc1c(CC(O)C(C)(C)O)cc2ccc(=O)oc2c1O (centres undefined)
- EC50 [1]: 1.3 µg/mL (≈ 4.42 µM)
- EC50 [2]: 6.7 µg/mL (≈ 22.8 µM)
- EC50 [3]: 1.5 µg/mL (≈ 5.1 µM)
- EC50 [4]: 1.5 µg/mL (≈ 5.1 µM)
- EC50 [5]: > 20 µg/mL
- EC50 [6]: 10.8 µg/mL (≈ 36.7 µM)
- growth inhibition (GI) [7]: inactive

SMILES: C[C@@H]1O[C@H](O[C@H]2CC[C@]3(CO)[C@H]4CC[C@]5(C)[C@@H](C6=CC(=O)OC6)CC[C@]5(O)[C@@H]4CC[C@]3(O)C2)[C@H](O)[C@H](O)[C@H]1O [CONVALLATOXOL]
- EC50 [1]: 0.014 µg/mL (≈ 0.0253 µM)
- EC50 [2]: 0.02 µg/mL (≈ 0.0362 µM)
- EC50 [3]: 0.0061 µg/mL (≈ 0.011 µM)
- EC50 [4]: 0.0076 µg/mL (≈ 0.0138 µM)
- EC50 [8]: 0.013 µg/mL (≈ 0.0235 µM)
- EC50 [9]: 0.036 µg/mL (≈ 0.0651 µM)
- EC50 [5]: 0.012 µg/mL (≈ 0.0217 µM)
- EC50 [6]: 0.004 µg/mL (≈ 0.00724 µM)
- EC50 [10]: 0.014 µg/mL (≈ 0.0253 µM)
- EC50 [11]: 0.025 µg/mL (≈ 0.0452 µM)

SMILES: C[C@@H]1O[C@@H](O[C@H]2CC[C@]3(C=O)[C@H]4CC[C@]5(C)[C@@H](C6=CC(=O)OC6)CC[C@]5(O)[C@@H]4CC[C@]3(O)C2)[C@H](O)[C@H](O)[C@H]1O[C@@H]1O[C@H](CO)[C@@H](O)[C@H](O)[C@H]1O [CONVALLOSIDE]
- EC50 [1]: 0.42 µg/mL (≈ 0.589 µM)
- EC50 [2]: 0.2 µg/mL (≈ 0.281 µM)
- EC50 [3]: 0.071 µg/mL (≈ 0.0996 µM)
- EC50 [4]: 0.072 µg/mL (≈ 0.101 µM)
- EC50 [8]: 0.095 µg/mL (≈ 0.133 µM)
- EC50 [9]: 0.4 µg/mL (≈ 0.561 µM)
- EC50 [5]: 0.15 µg/mL (≈ 0.21 µM)
- EC50 [6]: 0.07 µg/mL (≈ 0.0982 µM)
- EC50 [10]: 0.18 µg/mL (≈ 0.253 µM)
- EC50 [11]: 0.2 µg/mL (≈ 0.281 µM)

SMILES: C[C@H]1O[C@@H](O[C@H]2CC[C@]3(C=O)[C@H]4CC[C@]5(C)[C@@H](C6=CC(=O)OC6)CC[C@]5(O)[C@@H]4CC[C@]3(O)C2)[C@H](O)[C@H](O)[C@H]1O [DESGLUCOCHEIROTOXIN]
- EC50 [1]: 0.015 µg/mL (≈ 0.0272 µM)
- EC50 [2]: 0.044 µg/mL (≈ 0.0799 µM)
- EC50 [3]: 0.014 µg/mL (≈ 0.0254 µM)
- EC50 [4]: 0.012 µg/mL (≈ 0.0218 µM)
- EC50 [8]: 0.018 µg/mL (≈ 0.0327 µM)
- EC50 [9]: 0.054 µg/mL (≈ 0.0981 µM)
- EC50 [5]: 0.015 µg/mL (≈ 0.0272 µM)
- EC50 [6]: 0.0092 µg/mL (≈ 0.0167 µM)
- EC50 [10]: 0.018 µg/mL (≈ 0.0327 µM)
- EC50 [11]: 0.044 µg/mL (≈ 0.0799 µM)

SMILES: C[C@H]1O[C@H](O[C@H]2CC[C@]3(C=O)[C@H]4CC[C@]5(C)[C@@H](C6=CC(=O)OC6)CC[C@]5(O)[C@@H]4CC[C@]3(O)C2)[C@H](O)[C@H](O[C@@H]2O[C@H](CO)[C@@H](O)[C@H](O)[C@H]2O)[C@@H]1O [GLUCOSTROPHALLOSIDE]
- EC50 [1]: 0.12 µg/mL (≈ 0.168 µM)
- EC50 [2]: 0.13 µg/mL (≈ 0.182 µM)
- EC50 [3]: 0.065 µg/mL (≈ 0.0912 µM)
- EC50 [4]: 0.057 µg/mL (≈ 0.08 µM)
- EC50 [8]: 0.084 µg/mL (≈ 0.118 µM)
- EC50 [9]: 0.15 µg/mL (≈ 0.21 µM)
- EC50 [5]: 0.096 µg/mL (≈ 0.135 µM)
- EC50 [6]: 0.038 µg/mL (≈ 0.0533 µM)
- EC50 [10]: 0.083 µg/mL (≈ 0.116 µM)
- EC50 [11]: 0.12 µg/mL (≈ 0.168 µM)

SMILES: C[C@@H]1O[C@H](O[C@H]2CC[C@@]3(C=O)[C@H](CC[C@@H]4[C@@H]3CC[C@]3(C)[C@@H](C5=CC(=O)OC5)CC[C@]43O)C2)[C@H](O)[C@H](O)[C@H]1O [MALAYOSIDE]
- EC50 [1]: 0.62 µg/mL (≈ 1.16 µM)
- EC50 [2]: 0.18 µg/mL (≈ 0.337 µM)
- EC50 [3]: 0.073 µg/mL (≈ 0.137 µM)
- EC50 [4]: 0.076 µg/mL (≈ 0.142 µM)
- EC50 [8]: 0.11 µg/mL (≈ 0.206 µM)
- EC50 [9]: 0.37 µg/mL (≈ 0.692 µM)
- EC50 [5]: 0.19 µg/mL (≈ 0.355 µM)
- EC50 [6]: 0.08 µg/mL (≈ 0.15 µM)
- EC50 [10]: 0.32 µg/mL (≈ 0.599 µM)
- EC50 [11]: 0.3 µg/mL (≈ 0.561 µM)

SMILES: CC(C)(O)[C@@H]1Cc2cc3ccc(=O)oc3cc2O1 [MARMESIN]
- growth inhibition (GI) [1]: inactive
- growth inhibition (GI) [3]: inactive
- growth inhibition (GI) [4]: inactive
- growth inhibition (GI) [8]: inactive
- EC50 [5]: > 20 µg/mL
- EC50 [6]: > 20 µg/mL
- growth inhibition (GI) [7]: inactive

SMILES: C[C@@H]1O[C@H](O[C@H]2CC[C@]3(C)[C@H]4CC[C@]5(C)[C@@H](C6=CC(=O)OC6)CC[C@]5(O)[C@@H]4CC[C@]3(O)C2)[C@H](O)[C@H](O)[C@H]1O [PERIPLORHAMNOSIDE]
- EC50 [1]: 0.017 µg/mL (≈ 0.0317 µM)
- EC50 [2]: 0.044 µg/mL (≈ 0.082 µM)
- EC50 [3]: 0.014 µg/mL (≈ 0.0261 µM)
- EC50 [4]: 0.012 µg/mL (≈ 0.0224 µM)
- EC50 [8]: 0.021 µg/mL (≈ 0.0391 µM)
- EC50 [9]: 0.082 µg/mL (≈ 0.153 µM)
- EC50 [5]: 0.018 µg/mL (≈ 0.0335 µM)
- EC50 [6]: 0.012 µg/mL (≈ 0.0224 µM)
- EC50 [10]: 0.02 µg/mL (≈ 0.0373 µM)
- EC50 [11]: 0.054 µg/mL (≈ 0.101 µM)

SMILES: C[C@]12CC[C@H]3[C@@H](CC[C@]4(O)C[C@@H](O)CC[C@]34C=O)[C@@]1(O)CC[C@@H]2C1=CC(=O)OC1 [STROPHANTHIDIN]
- EC50 [1]: 0.13 µg/mL (≈ 0.321 µM)
- EC50 [2]: 0.51 µg/mL (≈ 1.26 µM)
- EC50 [3]: 0.14 µg/mL (≈ 0.346 µM)
- EC50 [4]: 0.15 µg/mL (≈ 0.371 µM)
- EC50 [8]: 0.17 µg/mL (≈ 0.42 µM)
- EC50 [9]: 0.72 µg/mL (≈ 1.78 µM)
- EC50 [5]: 0.38 µg/mL (≈ 0.939 µM)
- EC50 [6]: 0.11 µg/mL (≈ 0.272 µM)
- EC50 [10]: 0.69 µg/mL (≈ 1.71 µM)
- EC50 [11]: 0.61 µg/mL (≈ 1.51 µM)

SMILES: C[C@]12CC[C@H]3[C@@H](CC[C@]4(O)C[C@@H](O)CC[C@]34CO)[C@@]1(O)CC[C@@H]2C1=CC(=O)OC1 [STROPHANTHIDOL]
- EC50 [1]: 0.57 µg/mL (≈ 1.4 µM)
- EC50 [2]: 6.4 µg/mL (≈ 15.7 µM)
- EC50 [3]: 0.67 µg/mL (≈ 1.65 µM)
- EC50 [4]: 0.66 µg/mL (≈ 1.62 µM)
- EC50 [8]: 0.81 µg/mL (≈ 1.99 µM)
- EC50 [9]: 2.9 µg/mL (≈ 7.13 µM)
- EC50 [5]: 0.69 µg/mL (≈ 1.7 µM)
- EC50 [6]: 0.14 µg/mL (≈ 0.344 µM)
- EC50 [10]: 3 µg/mL (≈ 7.38 µM)
- EC50 [11]: 2.7 µg/mL (≈ 6.64 µM)

SMILES: CO[C@H]1[C@@H](O[C@H]2CC[C@]3(C=O)[C@H]4C[C@@H](O)[C@]5(C)[C@@H](C6=CC(=O)OC6)CC[C@]5(O)[C@@H]4CC[C@]3(O)C2)O[C@H](C)[C@@H](O)[C@@H]1O [TOXICARIOSIDE B]
- EC50 [1]: 0.12 µg/mL (≈ 0.207 µM)
- EC50 [2]: 0.11 µg/mL (≈ 0.189 µM)
- EC50 [3]: 0.07 µg/mL (≈ 0.121 µM)
- EC50 [4]: 0.063 µg/mL (≈ 0.108 µM)
- EC50 [8]: 0.091 µg/mL (≈ 0.157 µM)
- EC50 [9]: 0.13 µg/mL (≈ 0.224 µM)
- EC50 [5]: 0.092 µg/mL (≈ 0.158 µM)
- EC50 [6]: 0.058 µg/mL (≈ 0.0999 µM)
- EC50 [10]: 0.14 µg/mL (≈ 0.241 µM)
- EC50 [11]: 0.13 µg/mL (≈ 0.224 µM)
